Bioassay records (PubChem)
This is one part of a sample in which hits are shown more often than they occur.
GASC1 inh = inhibitors of GASC-1 (KDM4C) histone demethylase, primary screen, biochemical, single concentration HTS; inhibition, % at 12.5 µM; GST-KDM4C 2-372, H3K9me3 peptide, LANCE TR-FRET; 96,000 compounds, 0.15% hits;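 active = mean replicate inhibition above about 25%, with at least 55% of replicates also reaching it, limit read from the data, passing the limit was not always enough; inconclusive = only one of those two conditions met; inactive = neither condition met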
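Material: GST-tagged GASC-1 (JMJD2C) catalytic fragment, aa 2-372 / Quantity: enzyme final amount 10 nM / Medium: HEPES buffer, pH 7.5, plus ascorbate / Doses: one test concentration per compound / Incubation: 30 min reaction, 60 min detection, RT / Measured by: LANCE TR-FRET / Read-out: inhibition from TR-FRET ratio decrease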
IDH1 R132H inh = inhibitors of IDH1 R132H reductase, primary screen, biochemical, plate reader, single point; Isocitrate dehydrogenase [NADP] cytoplasmic (Homo sapiens), O75874; diaphorase/resazurin fluorescence, 60 min; inhibition, % at 10 µM; 70,000 compounds, 0.18% hits; AID 624101, 2012; in the data active = inhibition above about 34%; inconclusive = no clear call, values can overlap the other calls; inactive = below about 11%
Target sequence (O75874 whole entry R132H): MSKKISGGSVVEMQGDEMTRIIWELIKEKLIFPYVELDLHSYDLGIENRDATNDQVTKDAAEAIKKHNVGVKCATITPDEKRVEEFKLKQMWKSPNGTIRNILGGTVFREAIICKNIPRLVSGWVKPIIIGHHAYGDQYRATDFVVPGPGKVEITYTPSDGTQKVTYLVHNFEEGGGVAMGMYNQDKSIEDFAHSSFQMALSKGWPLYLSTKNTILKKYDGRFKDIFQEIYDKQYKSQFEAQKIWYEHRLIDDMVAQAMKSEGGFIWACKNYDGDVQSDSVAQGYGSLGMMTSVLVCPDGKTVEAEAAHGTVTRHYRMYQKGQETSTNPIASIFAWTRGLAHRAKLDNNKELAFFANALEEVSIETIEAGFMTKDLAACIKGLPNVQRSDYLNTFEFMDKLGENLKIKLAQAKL
T cruzi growth-1 = T. cruzi intracellular proliferation inhibitors, primary screen, cell-based, beta-gal Tulahuen parasites, NIH3T3 host, luminescence | T. cruzi beta-gal in NIH3T3, GalScreen luminescence, 90 h | inhibition, % at 8.34 µM | 77,000 compounds, 5.9% hits | AID 624255, 2012;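 active = mean inhibition above about 93%, with at least 55% of replicates each passing it, limit read from the data, passing the limit was not always enough; inconclusive = only one of those two conditions holds; inactive = neither condition holds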
T cruzi growth-2 = T. cruzi intracellular proliferation inhibitors, confirmation, cell-based, NIH3T3 host, beta-gal parasite, luminescence, cherry-pick; inhibition, % at 8.35 µM; T. cruzi beta-gal in NIH3T3, GalScreen luminescence, 90 h; 5,600 compounds, 72% hits; shares compounds with T cruzi growth-1; AID 651739, 2012;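 active = mean replicate inhibition above about 95% and at least 55% of replicates individually reaching it, limit read from the data; inconclusive = only one of the two criteria is met; inactive = neither criterion is met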
T cruzi growth-3 = inhibitors of intracellular T. cruzi replication, confirmation, NIH3T3 host cells, beta-gal parasites, cherry-pick, set 2 | shares compounds with T cruzi growth-1 | T. cruzi beta-gal in NIH3T3, GalScreen luminescence, 90 h | inhibition, % at 2.09 µM | 5,600 compounds, 21% hits;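 active = mean inhibition above about 95%, with at least 55% of replicates also reaching it, limit read from the data; inconclusive = meets just one of the two conditions; inactive = meets neither condition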
3T3 cytotox = cytotoxicity in mouse NIH/3T3 fibroblasts, confirmation, cytotoxicity control for T. cruzi proliferation inhibitor project, cell-based, cherry-pick, single point; shares compounds with T cruzi growth-1; cytotoxicity (signal decrease), % at 8.35 µM; 5,600 compounds, 14% hits; NIH/3T3 viability, CellTiter-Glo ATP luminescence, 90 h;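 active = mean signal decrease across replicates above about 35% based on untreated-well scatter, with enough replicates individually passing, limit read from the data; inconclusive = no rule stated though some were filed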
NIH3T3 tox 2 = NIH/3T3 fibroblast cytotoxicity, confirmation, cytotoxicity control, cell-based, cherry-pick, single point, set 2. 5,600 compounds, 56% hits. AID 651744, 2012. inhibition, % at 24.9 µM. NIH/3T3 viability, CellTiter-Glo ATP luminescence, 90 h. shares compounds with T cruzi growth-1;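 active = mean loss of cell viability signal at or above a set limit, and enough replicates individually reaching it; inconclusive = meets only the mean limit or only the replicate share; inactive = meets neither condition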
A number is an active result; – = inactive; ? = inconclusive; · = no result given.

SMILES	GASC1 inh	IDH1 R132H inh	T cruzi growth-1	T cruzi growth-2	T cruzi growth-3	3T3 cytotox	NIH3T3 tox 2
C/C=C/c1cnc2c(c1)C(=O)N([C@@H](C)CO)C[C@H](C)[C@@H](CN(C)C(=O)Nc1ccccc1F)O2	–	–	–	·	·	·	·
CC(C)NC(=O)N(C)C[C@H]1OCc2ccccc2-c2ccccc2C(=O)N([C@@H](C)CO)C[C@@H]1C	–	–	–	·	·	·	·
Cc1cccc(-c2ccc([C@H]3[C@@H](CO)N4CCCCN(Cc5ccncc5)C[C@H]34)cc2)c1	–	·	–	·	·	·	·
N#C[C@H]1[C@H](c2ccc(C#CC3CC3)cc2)[C@@H](CO)N1C(=O)c1cccc(F)c1	–	·	?	97	101	–	–
C[C@H]1CN([C@@H](C)CO)C(=O)c2cccc(NC(=O)C3CCOCC3)c2O[C@@H]1CN(C)Cc1ccncc1	–	–	–	·	·	·	·
CCCNC(=O)[C@H]1[C@H](CO)[C@H]2Cn3c(cccc3=O)[C@@H]1N2C(=O)C1CCCC1	–	·	–	·	·	·	·
COc1ccc(C#Cc2ccc3c(c2)[C@@H]2[C@@H](CCN2C(=O)c2ccccc2F)[C@@H](CO)N3C)cc1	–	·	–	·	·	·	·
Cc1cc(NC(=O)CN(c2cc(Cl)ccc2C)S(C)(=O)=O)ccc1Br	·	–	·	·	·	·	·
C[C@@H]1CCCCO[C@H](CN(C)S(=O)(=O)c2ccc(F)cc2)[C@@H](C)CN([C@@H](C)CO)C(=O)c2cc(NC(=O)Nc3ccc(F)cc3)ccc2O1	–	–	100	108	–	–	51
C[C@@H]1CCCCO[C@@H](CN(C)Cc2ccc(C(F)(F)F)cc2)[C@H](C)CN([C@@H](C)CO)C(=O)c2cc(N(C)C)ccc2O1	–	–	–	·	·	·	·
Cc1ccc(S(=O)(=O)NCC[C@@H]2CC[C@@H](NC(=O)CC3CC3)[C@@H](CO)O2)cc1	–	–	–	·	·	·	·
CCN(CC(=O)Nc1cccc(SC)c1)S(=O)(=O)c1ccc(C)cc1	·	–	·	·	·	·	·
CC(C)CC#Cc1cnc2c(c1)C(=O)N([C@H](C)CO)C[C@H](C)[C@H](CN(C)C(=O)c1cnccn1)O2	–	–	–	·	·	·	·
COc1cccc(-c2ccc3c(c2)[C@@H]2[C@@H](CCN2C(=O)Cc2ccncc2)[C@@H](CO)N3)c1	–	·	?	101	–	–	–
C/C=C/c1ccc2c(c1)O[C@@H](CN(C)Cc1ccccc1F)[C@H](C)CN([C@@H](C)CO)S2(=O)=O	–	–	116	96	–	57	105
C[C@H]1CN([C@@H](C)CO)C(=O)c2cc(C3=CCCC3)cnc2O[C@H]1CN(C)C(=O)Nc1ccc(C(F)(F)F)cc1	–	·	–	·	·	·	·
C[C@H](CO)N1C[C@H](C)[C@H](CN(C)Cc2ccccc2)Oc2ccc(NC(=O)Nc3cccc4ccccc34)cc2C1=O	–	–	–	·	·	·	·
C[C@@H]1CN([C@@H](C)CO)C(=O)c2ccccc2-c2ccccc2CO[C@H]1CN(C)C(=O)Nc1ccc2c(c1)OCO2	–	·	–	·	·	·	·
C[C@@H]1CCCCO[C@H](CN(C)C(=O)Nc2ccc(F)cc2)[C@@H](C)CN([C@H](C)CO)C(=O)c2cc(NC(=O)Nc3ccc(C(F)(F)F)cc3)ccc2O1	–	·	?	105	101	–	–
C[C@@H]1CN([C@@H](C)CO)C(=O)Cc2cc(NC(=O)Cc3ccccc3)ccc2O[C@H]1CN(C)S(=O)(=O)c1cccs1	–	–	–	·	·	·	·
CCCC#Cc1ccc2c(c1)O[C@@H](CN(C)S(=O)(=O)c1cccc(F)c1)[C@H](C)CN([C@H](C)CO)S2(=O)=O	–	–	123	106	–	51	96
